Published values pooled from the literature.
Compare with care: the assays were run in different laboratories.
Cell line: CCRF-CEM
Observed: cell growth or viability

| Structure (SMILES) | method | tested at | time | quantity | result |
| --- | --- | --- | --- | --- | --- |
| COc1ccc(C(=O)/C=C/c2cccc(Cl)c2Cl)cc1S(N)(=O)=O | SRB | 10 µM |  | inhibition | 99% |
| O=C1C(=Cc2ccc(Cl)c(Cl)c2)CN(C(=O)C(Cl)Cl)CC1=Cc1ccc(Cl)c(Cl)c1 | imaging |  | 24 h | CC50 | 0.0932 µM |
| COc1ccc(-c2cn(-c3cc(=O)oc4ccc(Br)cc34)nn2)cc1 |  |  | 48 h | CC50 | 9.8 µM |
| COc1cccc(Oc2ccccc2NC(=O)CNC(=O)c2cccc3ccccc23)c1 | SRB |  | 48 h | GI50 | 363 nM |
| O=C(CN1C(=O)SC(=Cc2ccccn2)C1=O)Nc1nc2ccccc2s1 | MTT |  | 48 h | CC50 | 11.9 µM |
| COc1cc(-c2cn(-c3cc(=O)oc4ccc(Cl)cc34)nn2)cc(OC)c1OC |  |  | 48 h | CC50 | 37.2 µM |
| COc1ccc(C(=O)/C=C/c2ccc3ccccc3c2)cc1S(N)(=O)=O | SRB |  | 48 h | GI50 | 2600 nM |
| O=C1C(=Cc2ccc(F)c(F)c2)CN(C(=O)C(Cl)Cl)CC1=Cc1ccc(F)c(F)c1 | imaging |  | 24 h | CC50 | 0.0993 µM |
